HEK293 NFkB inh = inhibitors of the PMA/ionomycin-induced NF-kB reporter in HEK293 cells; HEK-293 NF-kB luciferase reporter, luminescence; inhibition, % at 3 µM; hit rate 0.21% among 62,000; AID 465;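 active means inhibition above the mean of all tested compounds plus 3 SD, cut at about 40% in these data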;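 further: 0% = stimulated DMSO wells and 100% = 10 µM reference inhibitor 5653914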
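Material: HEK-293 cells with stable firefly luciferase reporter driven by four HIV NF-kB elements / Also added: PMA plus ionomycin mix as NF-kB-activating stimulus / Compound dosing: 3 µM once, 0.30% DMSO / Times: 1 h pretreatment, 16 h stimulation, 37 °C / Signal: luminescence / Evaluation: per-plate % inhibition versus controls / Benchmarks: DMSO and 10 µM reference inhibitor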
S1P1 ag pot = activates or potentiates agonism at human S1P1 receptor; P21453; S1P1 CRE-bla cells, forskolin, beta-lactamase FRET, potentiator mode; S1P1 agonist co-added at EC20, 2 nM; 100% = saturating reference agonist, 0% = basal; activation, % at 9.5 µM; hit rate 0.57% among 56,000; AID 449;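 active means activation above a cutoff set at the mean activation of all tested compounds plus 3 SD, cut at about 54% in these data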;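 further: forskolin at 4 µM as EC80 and the EC20 agonist is SEW2871; 100% = SEW2871 at its EC100 plus forskolin at EC80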
Target sequence (P21453 whole entry, looked up): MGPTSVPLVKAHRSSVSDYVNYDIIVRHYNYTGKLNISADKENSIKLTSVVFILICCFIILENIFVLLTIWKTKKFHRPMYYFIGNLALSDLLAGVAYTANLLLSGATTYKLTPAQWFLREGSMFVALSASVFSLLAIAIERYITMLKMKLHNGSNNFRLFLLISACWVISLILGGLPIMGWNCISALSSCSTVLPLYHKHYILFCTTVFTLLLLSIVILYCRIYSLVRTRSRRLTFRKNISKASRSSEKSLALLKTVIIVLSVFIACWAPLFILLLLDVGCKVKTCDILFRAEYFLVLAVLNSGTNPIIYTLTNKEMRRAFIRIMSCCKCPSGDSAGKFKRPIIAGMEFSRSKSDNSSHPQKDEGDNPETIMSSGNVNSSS
Jurkat tox 60K = reduces viability or proliferation of Jurkat cells; AID 463; inhibition, % at 4 µM; hit rate 1.2% among 56,000; Jurkat E6.1 viability, ATP luminescence, 48 h;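 active means inhibition above the mean inhibition of all tested compounds plus 3 SD, cut at about 28% in these data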
SK-BR-3 tox 24h = SK-BR-3 proliferation inhibitors; SK-BR-3 viability, CellTiter-Glo ATP luminescence, 24 h; active compounds read low; viability, % at 10 µM; hit rate 0.47% among 41,000; AID 847;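 active means viability at or below the median of all test compounds minus 3 SD, in both replicates if run twice, cut at about 45% in these data; inconclusive means duplicate replicates that disagree with each other; inactive means viability above that cutoff in every replicate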;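 further: 100% = median untreated cell wells and 0% = median positive control drug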
* hit, by the source's call; ? = inconclusive; / = not tested or not shown. Rows were chosen to be rich in hits. Some 1.9% of all compounds tested hit in one or more screens of this group.

SMILES | HEK293 NFkB inh | S1P1 ag pot | Jurkat tox 60K | SK-BR-3 tox 24h
O=C(CCN1CCc2ccccc2CC1)c1ccc2c(c1)OCCO2 | / | 53 | / | 83
Nc1c(C(=O)Nc2ccc3c(c2)OCCO3)nnn1CCc1ccccc1 | 16 | 12 | 80* | /
CCN(CC)c1nc(N)nc(NS(=O)(=O)c2ccc(Cl)cc2)n1 | 24 | -5 | 10 | /
Oc1ccc(N=Cc2ccc(O)c(O)c2)cc1 | 11 | -4 | 34* | /
CCn1c2ccccc2c2nnc(SCCCn3c(=O)[nH]c4ccccc43)nc21 | 12 | -52 | 6 | /
COC(=O)c1[nH]c2cccc(Cl)c2c1NC(=O)CN(C)C1CCCCC1 | 4 | 7 | -3 | 97
Cc1ccc(NC(=O)c2cc(-c3ccco3)on2)cc1C | -18 | 72* | 4 | 106
CCCn1c(NC(=O)c2ccccc2)nc2ccccc21 | -8 | -30 | 22 | 73
N#C/C(=C/c1ccc(N2CCCCCC2)o1)c1ccc(F)cc1 | 1 | 129 | 99* | 89
Fc1ccc(Br)cc1C1C=C(c2cccnc2)Nc2ncnn21 (stereo not drawn) | 4 | 16 | 39* | /
CCc1nnc(NC(=O)c2ccc(S(=O)(=O)N(CC(C)C)CC(C)C)cc2)o1 | 25 | 18 | 94* | 90
Cc1nnc(SCC(=O)N2c3ccccc3Sc3ccccc32)n1N | 9 | -5 | 1 | 109
Cc1cc(C)nc(SCc2nc(N)nc(-c3ccccc3O)n2)n1 | -4 | -76 | 8 | 85
C=CCOC(=O)c1[nH]c2c(c1C)C(=O)CC(c1cc(OC)c(OC)c(OC)c1)C2 (stereo not drawn) | 17 | 55 | 43* | /
Nc1nnnn1/N=C/C(Br)=C/c1ccccc1 | 10 | 71 | 84* | 180
CCn1c(SCC(=O)Nc2cc(OC)ccc2OC)nnc1C1CCCCC1 | 12 | 7 | 8 | 79
COc1cc(/C=C(/C#N)c2ccc(F)cc2)ccc1OCc1ccc(C(=O)O)o1 | 7 | -8 | -1 | 119
COc1ccc(NC(=O)C(F)(OC)C(F)(F)F)c(OC)c1 (stereo not drawn) | 10 | -11 | -6 | 41*
CN(C)S(=O)(=O)c1ccc(C(=O)Nc2nc(-c3cccs3)cs2)cc1 | 1 | 61 | 36* | /
COCCn1c(C)cc(C(=O)CSc2nnc(-c3cccnc3)n2-c2ccccc2F)c1C | 18 | 98* | 3 | /
N#CC1=C(N)Oc2cc(N)ccc2C1C1CCCCC1 (stereo not drawn) | 19 | 10 | 84* | 91
O=c1cc(CSc2nnc(-c3cccs3)n2Cc2ccccc2)nc2sc3ccccc3n12 | 23 | 18 | 71* | /
N#CCCn1nc(-c2ccccc2)cc1Nc1ccccc1NC(=O)c1cccs1 | 6 | / | / | 89
CCc1c(C)sc(NC(=O)c2cc(-c3ccco3)on2)c1C#N | -2 | 92* | 3 | 89
Cc1nc(C)c2c(=O)cc(-c3ccccc3)[nH]c2n1 | 24 | 13 | 54* | /
SMILES | HEK293 NFkB inh | S1P1 ag pot | Jurkat tox 60K | SK-BR-3 tox 24h
COn1c(SC2CCCCC2)nc2ccccc2c1=O | / | 5 | / | 104
Cc1nn(-c2nc3ccccc3s2)c(N)c1-c1ccccc1 | -45 | 95* | 8 | 96
CN1CCN(Cc2cc(COCc3ccccc3)c3cccnc3c2O)CC1 | 30 | 3 | 36* | /
COCCOC(=O)c1[nH]c2c(c1C)C(=O)CC(c1ccc(N(C)C)cc1)C2 (stereo not drawn) | 5 | -3 | -4 | 75
COc1ccccc1OCCn1c(C(C)O)nc2ccccc21 (stereo not drawn) | 27 | -23 | 6 | 85
CCCCOc1ccc(OCCNS(=O)(=O)N(C)C)cc1 | 18 | -48 | 5 | /
Cc1cccn2c(=O)c3cc(C(=O)NC(C)c4ccccc4)c(=N)n(CCCn4ccnc4)c3nc12 (stereo not drawn) | 20 | -497 | 8 | 112
CC(C)[C@H](NC(=O)OC(C)(C)C)c1nnc(SCC(=O)Nc2ccc(Br)cc2)o1 | 19 | 61* | 15 | 102
CCOc1ccc(-c2nc(CSCC(=O)N3CCN(c4cccc(OC)c4)CC3)c(C)o2)cc1 | 8 | 69* | 12 | /
Cc1cccc2cc3c(N)c(C(=O)N4CCOCC4)sc3nc12 | 3 | 3 | 76* | 133
CCOC(=O)c1[nH]c(C)c(C(=O)Nc2ccc(C)c(C)c2)c1C | -6 | -4 | 13 | /
CCOC(=O)C1CCCN(C(=O)c2cc3c(=O)n4cccc(C)c4nc3n2C)C1 (stereo not drawn) | 12 | -29 | 0 | 82
Clc1ccccc1OCc1nc(-c2ccncc2)no1 | -28 | / | 1 | 102
COc1ccc(C(c2nnnn2Cc2cccs2)N2CCN(c3ccccc3F)CC2)cc1 (stereo not drawn) | 14 | -6 | 10 | 105
COCc1nnc(NC(=O)c2ccc(S(=O)(=O)N(C)C3CCCCC3)cc2)o1 | 26 | 14 | 10 | 27*
COCCn1c(C)cc(C(=O)CSc2nnc(C)s2)c1C | 46* | -9 | -1 | 112
Cc1cc(C)n(-c2nc3ccccc3c(=O)n2OCC(=O)OCc2ccccc2)n1 | 4 | -3 | 56* | 139
CSCc1nnc(NC(=O)c2ccc(S(=O)(=O)N(CC(C)C)CC(C)C)cc2)o1 | 20 | 17 | 88* | 106
Cc1cc(C(=O)Nc2c(F)cc(F)cc2Br)no1 | 2 | 9 | -2 | 107
O=C(CCNc1ccc(F)c(Cl)c1)c1ccco1 | 17 | 10 | 65* | /
CCOC(=O)C1(Nc2nccs2)Sc2ccccc2NC1=O (stereo not drawn) | 26 | 33 | 83* | /
COc1cc(NC(=O)c2cc3c(C)nc4ccccc4c3o2)cc(OC)c1OC | 17 | -24 | 5 | /
Cc1cc(C(=O)Nc2sc(C)c(-c3ccc(F)cc3)c2C(N)=O)no1 | -54 | 102* | -1 | /
CC(C)(C)C(=O)/C=C(N)/C=C/c1ccccc1 | 12 | 16 | 8 | /
Cc1cc(NC(=O)CSc2nc3ccccc3c(=O)n2C2CCCC2)no1 | 20 | / | 71* | 88
SMILES | HEK293 NFkB inh | S1P1 ag pot | Jurkat tox 60K | SK-BR-3 tox 24h
O=C(Nc1ccc(N2CCCC2)cc1)c1cccc(F)c1 | -27 | 13 | 69* | /
CCOc1ccc(-c2nnc(-c3ccco3)o2)cc1OCC | 6 | 99* | -2 | 88
Cn1cc(C(=O)c2ccc(Cl)cc2)cc1-c1nc2ccccc2n1C | 10 | 46 | 42* | 72
CCOC(=O)/C=C/S(=O)(=O)c1ccc(NC(C)=O)cc1 | 13 | 152* | 52* | 3.0*
Cc1cc(NC(=O)CSc2nc3c(c(=O)n2-c2ccc(Br)cc2)SCC3)no1 | 15 | 1 | 2 | 40*
COc1cccc(-c2nc(-c3ccc(NC(=O)c4cccnc4)cc3)no2)c1 | -13 | 60* | -4 | /
COc1ccc(CN=CC2=C(O)CNC2=O)cc1OC | 18 | / | -1 | 92
OCC#CCSc1nnc(-c2ccncc2)o1 | 20 | -6 | 0 | 94

Screens from PubChem.
